Data published in ChEMBL document CHEMBL1221371, “Norterpenoids and related peroxides from the formosan marine sponge Negombata corticata” (J Nat Prod, 2010).

Experiments:
HepG2 = experiment: Cytotoxicity against human HepG2 cells by MTT assay; assay type: functional, cell-based
Procedure, shortened: (§1)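 Human cancer cell lines were obtained from ATCC. Viability was read colorimetrically by MTT reduction, with doxorubicin as the positive control. IC50 values were derived in µM.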

[1] = Cytotoxicity against human Hep3B cells by MTT assay; assay type: functional, cell-based, Hep 3B2; procedure, shortened: as §1
MCF7 = experiment: Cytotoxicity against human MCF7 cells by MTT assay; assay type: functional, cell-based; procedure, shortened: as §1
A549 = experiment: Cytotoxicity against human A549 cells by MTT assay; assay type: functional, cell-based; procedure, shortened: as §1
MDA-MB-231 = experiment: Cytotoxicity against human MDA-MB-231 cells by MTT assay; assay type: functional, cell-based; procedure, shortened: as §1

Structure (SMILES) | IC50 (HepG2) | IC50 [1] | IC50 (MCF7) | IC50 (A549) | IC50 (MDA-MB-231)
CC(=O)CCCC(C)(C)C(=O)CCC(C)=O | > 50 µM | > 50 µM | > 50 µM | > 50 µM | > 50 µM
COC(=O)[C@@H](C)[C@@H]1CC[C@](C)(CCC(=O)C(C)(C)CCCC(C)=O)OO1 [DIACARPEROXIDE B] | 11.9 µM | 11.9 µM | 11.9 µM | 11.9 µM | 11.9 µM
COc1cccc2c1C(=O)c1c(O)c3c(c(O)c1C2=O)C[C@@](O)(C(=O)CO)C[C@@H]3O[C@H]1C[C@H](N)[C@H](O)[C@H](C)O1 [DOXORUBICIN] | 0.19 µM | 0.14 µM |  |  | 0.24 µM
C=C1CCCC(C)(C)C1CC[C@@]1(C)CC[C@H]([C@@H](C)C(=O)O)OO1 (stereo partly drawn) [NAPAPUIN B] | 0.9 µM | 41.3 µM | 5.9 µM | 0.6 µM | 0.3 µM
C=C1CCCC(C)(C)C1CC[C@@](C)(O)CC[C@@H](O)[C@@H](C)C(=O)OC (stereo partly drawn) [NEGOMBATODIOL] | > 50 µM | > 50 µM | > 50 µM | > 50 µM | > 50 µM
C=C1CCCC(C)(C)C1CC[C@]1(C)CCC(=O)O1 (stereo partly drawn) [NEGOMBATOLACTONE] | > 50 µM | > 50 µM | > 50 µM | > 50 µM | > 50 µM
C/C(=C\CC[C@]1(C)CC[C@H]([C@@H](C)C(=O)O)OO1)CCC12OC1(C)CCCC2(C)C (stereo partly drawn) [NEGOMBATOPEROXIDE A] | > 50 µM | > 50 µM | > 50 µM | > 50 µM | > 50 µM
CC(=O)/C=C/C[C@]1(C)CC[C@H]([C@@H](C)C(=O)O)OO1 [NEGOMBATOPEROXIDE B] | > 50 µM | > 50 µM | > 50 µM | > 50 µM | > 50 µM
C[C@@H](C(=O)O)[C@H]1CC[C@@](C)(C/C=C/C2(C)CCC(=O)O2)OO1 (stereo partly drawn) [NEGOMBATOPEROXIDE C/D] | > 50 µM | > 50 µM | > 50 µM | > 50 µM | > 50 µM
C=C1CCCC(C)(C)C1CC[C@]1(C)CC[C@H]([C@@H](C)C(=O)OC)OO1 (stereo partly drawn) [NUAPAPUIN B] | 2.9 µM | 23.7 µM | 38.5 µM | 5.38 µM | 3.5 µM
